According to ChEMBL document CHEMBL3352556, “Neural cell activation by phenolic compounds from the Siberian larch (Larix sibirica)” (J Nat Prod, 2014):
Activity calls are given as the source filed them. The rule behind the calls is not given here.

How the values were obtained:
[1] = Cytotoxicity against C57BL/6J mouse primary cerebellar neurons assessed as reduction in cell viability at 1 uM after 24 hrs by microscopy
[2] = tested on: Astrocyte; assay: Reduction in migration of C57BL/6J mouse brain astrocytes assessed as distance of migration at 100 nM after 8 to 48 hrs by scratch injury assay (reference value: 700 um); type: functional
[3] = Cytotoxicity against C57BL/6J mouse Schwann cells at 1 uM after 24 hrs by microscopy; type: cell-based
[4] = species on record: Mus musculus; assay: Induction of neurite outgrowth in C57BL/6J mouse primary cerebellar neurons after 24 hrs by microscopy; type: functional
Method in brief: (§1)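 Cerebellar granule neurons from 6- to 8-day-old mice were plated at 2.5 × 10^4 cells/well on PLL in defined serum-free medium. Compound (100 pM–1 μM; 0.1% DMSO final, DMSO control) was added 1 h post-seeding and cells were fixed at 24 h. Neurite length was measured by microscopy. Duplicates, ≥100 cells per treatment, 3 independent experiments, mean ± SEM.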

[5] = Induction of migration of C57BL/6J mouse cerebellar primary neuron assessed as cell population migrating to 1- 150 um at 100 nM after 48 hrs by microscopy (reference value: 72 %); type: functional
[6] = Induction of migration of C57BL/6J mouse cerebellar primary neuron assessed as cell population migrating to 151- 300 um at 100 nM after 48 hrs by microscopy (reference value: 25 %); type: functional
[7] = Induction of migration of C57BL/6J mouse cerebellar primary neuron at 100 nM after 48 hrs by microscopy relative to DMSO-treated control; type: functional
[8] = Induction of neurite outgrowth in C57BL/6J mouse primary cerebellar neurons at 100 nM after 24 hrs by microscopy relative to DMSO-treated control; type: functional; method in brief: as §1
[9] = species on record: Mus musculus; assay: Induction of neurite outgrowth in C57BL/6J mouse motoneurons at 1 to 200 nM after 24 hrs by microscopy; type: functional
Method in brief: (§2)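 Motoneurons came from spinal cords of E14.5 mice, were seeded at 1.25 × 10^4 cells/well on poly-L-ornithine and cultured serum-free. Compound was added 1 h after seeding (0.1% DMSO final; DMSO control) and cells were fixed at 24 h. Neurite length was measured microscopically. Duplicates, ≥100 cells per treatment, 3 independent experiments, mean ± SEM.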

[10] = tested on: Schwann; assay: Stimulation of process formation/elongation of C57BL/6J mouse Schwann cells at 1 uM after 24 hrs by microscopy; type: functional, cell-based
Method in brief: (§3)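 Schwann cells from dorsal root ganglia of 6- to 8-day-old mice were seeded at 1.25 × 10^4 cells/well on PLL and cultured serum-free. Compound (0.1% DMSO final; DMSO control) was added 1 h after seeding and cells were fixed at 24 h. Process length was measured microscopically. Duplicates, ≥100 cells per treatment, 3 independent experiments, mean ± SEM.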

[11] = Stimulation of process formation/elongation of C57BL/6J mouse Schwann cells at 100 pM to 100 nM after 24 hrs by microscopy relative to DMSO-treated control; type: functional; method in brief: as §3
[12] = tested on: Schwann; assay: Stimulation of process formation/elongation of C57BL/6J mouse Schwann cells after 24 hrs by microscopy; type: functional, cell-based; method in brief: as §3
[13] = species on record: Mus musculus; assay: Induction of neurite outgrowth in C57BL/6J mouse motoneurons at 500 nM after 24 hrs by microscopy; type: functional; method in brief: as §2
[14] = Induction of migration of C57BL/6J mouse cerebellar primary neuron assessed as cell population migrating to >301 um at 100 nM after 48 hrs by microscopy (reference value: 3 %); type: functional
[15] = Induction of neurite outgrowth in C57BL/6J mouse dorsal root ganglion neurons at 100 nM after 24 hrs by microscopy relative to DMSO-treated control; type: functional, DRG neuron
Method in brief: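 Dorsal root ganglion neurons from 6- to 8-day-old mice were seeded at 1.25 × 10^4 cells/well on PLL in serum-free culture. 100 nM compound (0.1% DMSO final) was added 1 h after seeding. Cells were fixed after 24 h and neurite length was measured by microscopy versus DMSO control. Duplicates, ≥100 cells per treatment, 3 independent experiments, mean ± SEM.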

SMILES | Activity [1] | Activity [2] [µm] | Activity [3] | Activity [4] | Activity [5] [%] | Activity [6] [%] | fold change (FC) [7] | fold change (FC) [8] | Activity [9] | Activity [10] | fold change (FC) [11] | Activity [12] | Activity [13] | Activity [14] [%] | fold change (FC) [15]
COc1cc(C[C@@H](CO)[C@H](CO)Cc2ccc(O)c(OC)c2)ccc1O [(+)-SECOISOLARICIRESINOL] | Non-toxic | 500 | Non-toxic | Dose-dependent effect | 65 | 27 | 1.2 | 1.6 | Active | inactive | 1.8 | Dose-dependent effect | inactive | 8 | –
O=C1c2c(O)cc(O)cc2O[C@H](c2ccc(O)c(O)c2)[C@H]1O [(+)-TAXIFOLIN] | Non-toxic | 500 | Non-toxic | Dose-dependent effect | 59 | 29 | 1.4 | 1.6 | Active | inactive | 1.9 | Dose-dependent effect | inactive | 12 | 1.7
COc1cc([C@H]2c3cc(O)c(OC)cc3C[C@@H](CO)[C@@H]2CO)ccc1O [ISOLARICIRESINOL] | Non-toxic | 500 | Non-toxic | Dose-dependent effect | 68 | 24 | 1.2 | 1.6 | Active | inactive | 1.8 | Dose-dependent effect | inactive | 8 | –
